Each structure is given as a SMILES string.

The nature of this series: Toxicity liver stage against HepG2, at 10uM. Details: test concentration 10 uM, cell line HepG2-A16-CD81EGFP. It counts as cell-based. The following applies: human, HepG2-A16-CD81EGFP cells; read-out: INHIBITION
In a few lines: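 Uninfected HepG2-A16-CD81EGFP cells, 3 × 10^3 per well, 1536-well, plated on prespotted compound at 10 μM final, parasite-free screening media added to match infected plates; puromycin 10 μM positive, DMSO 0.5% negative; run in parallel with 48 h PbLuc assay at 37 °C, 5% CO2; viability by CellTiter-Glo luminescence, normalized to controls.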
As for `O=C(NC1CCCC1)c1ccc(COCC(F)(F)F)o1`, the cytotoxicity at 10 µM came out at 10.6%.
As for `COc1ccc(CNc2c(N3CCN(C)CC3)c(=O)c2=O)cc1`, the cytotoxicity at 10 µM is 2.4%.
As to `CC(C)n1cnc(-c2nc(C(=O)N3CCCC3)c3ccccn23)c1`, the cytotoxicity at 10 µM amounted to 6.47%.
The same measure for `Cc1cccc(S(=O)(=O)N2Cc3c(CN(C)C)nn(C)c3C2)c1`: -0.53%; for `COc1ccc(NC(=O)CSc2nncn2-n2cccc2)c(OC)c1`: -2.74%; for `Cc1ccc(-c2[nH]c3ccccc3c2C(=O)O)c(C)c1`: 12.3%.
`CCOC1Sc2nnc(C)n2N=C1c1ccc(Cl)cc1` (stereo unspecified): the cytotoxicity at 10 µM was 11.3%.
Consider `CCc1nn(-c2cc(Oc3ccccc3)nc(C)n2)c(N)c1C#N`, for which the cytotoxicity at 10 µM came out at 3.62%.
Take `CC(C)CN1CCC2(CCN(C(=O)c3ccc(F)cc3)CC2)C1=O`: the cytotoxicity at 10 µM amounted to 8.06%.
Consider `Cc1noc([C@H]2C[C@H]3OCC[C@H]3N(S(=O)(=O)C3CC3)C2)n1`, for which the cytotoxicity at 10 µM is -10.5%.
Under `CCS(=O)(=O)N1CCC(c2nc3ccc(-c4ccccc4)cn3n2)CC1` stands -7.41%; under `CCn1c(SCC(N)=O)nnc1C(C)NC(=O)c1ccc(Cl)cc1` (stereo unspecified), -36.4%; under `CCn1nc(C)c2c1cnn2CC(=O)N1CCN(C)CC1`, 4.92%.
For `Cc1cc(C)n(Cc2cccc(C(=O)NCCN3CCOCC3)c2)n1`, the cytotoxicity at 10 µM was -12.8%.
For the compound `c1cnnc(N[C@@H]2CC[C@@H]3CN(Cc4c[nH]c5ccccc45)C[C@@H]32)c1`, the cytotoxicity at 10 µM is 3.33%.
The same measure for `Nc1cc(-c2c[nH]nc2C2CCN(C(=O)C3CCCC3)C2)ccn1` (stereo unspecified): 7.49%; for `Cc1nc(NCc2ccccc2)cc(C(C)Cn2nc(C)c(C)c2C)n1` (stereo unspecified): 7.03%.
Turning to `Cc1noc(C)c1-c1ccc(C2CCCN2C(=O)c2cccnn2)nc1` (stereo unspecified), the cytotoxicity at 10 µM was -18.9%.
Consider `Cc1cccc(C(=O)N2CCCC[C@]3(C)NC(=O)CCC[C@H]23)n1`, for which the cytotoxicity at 10 µM was -21.3%.
On to `O=C(NC1CC1)C1(Cc2cc(-c3ccc(F)cc3F)no2)CCOCC1`, for which the cytotoxicity at 10 µM was 11%.
The same measure for `Cc1nc(O)c2nnn(C[C@H]3CCCN3C(=O)c3cccs3)c2n1`: -25.6%.
With `Cc1cc(C(=O)NCc2ccc(F)cc2)c2c(C3CCCN3)noc2n1` (stereo unspecified), the cytotoxicity at 10 µM was 7.16%.
In the case of `CCOc1ccccc1CCNC(=O)NCC(O)c1cccs1` (stereo unspecified), the cytotoxicity at 10 µM is -4.47%.
The same measure for `O=C(C1CCCC1)N1CCC(C(O)c2ccc(F)cc2)CC1` (stereo unspecified): 8.54%; for `N#CC(NC(=O)c1cccc2c1OCCO2)c1ccc(F)cc1F` (stereo unspecified): -2.61%.
For the compound `CN1CCN(CCNC(=O)c2sccc2C2CC2)CC1`, the cytotoxicity at 10 µM is -149%.
`Cn1ncc2c(=O)[nH]c(N3CCCC3c3cccc(Cl)c3)nc21` (stereo unspecified): the cytotoxicity at 10 µM came out at 19.6%.
Regarding `CC(C)NC(=O)NC(C)c1ccc(-c2ccncc2)cc1` (stereo unspecified), the cytotoxicity at 10 µM came out at 0.67%.
The same measure for `COC(=O)c1ccc(N2CCN(C(=O)C3CC3)C(C)C2)cc1` (stereo unspecified): -1.07%.
Regarding `CC(C)c1n[nH]c(C2CN(C(=O)COCC(F)(F)F)CCO2)n1` (stereo unspecified), the cytotoxicity at 10 µM was -10.3%.
Under `Cc1cccc(S(=O)(=O)N2CSCC2C(=O)NC(C)(C)C)c1` (stereo unspecified) stands -3.75%; under `Cc1noc(C)c1CNC(=O)N1CCC(CN2CCC(C)CC2)CC1`, 6.62%; under `O=C(Cc1ccc2c(c1)CCO2)N1CCCC1Cn1cccn1` (stereo unspecified), -149%.
Regarding `CC(C)n1cc(CN2CCCN(C(=O)c3ccnn3C)CC2)cn1`, the cytotoxicity at 10 µM was determined as 2.79%.
With `CC(NC(=O)C1CCCC1)c1nc(-c2ccccc2)c[nH]1` (stereo unspecified), the cytotoxicity at 10 µM was found to be 6%.
As to `CCN(CC)Cc1ccccc1NC(=O)N(C)Cc1ccc(OC)cc1`, the cytotoxicity at 10 µM was 10.7%.
Under `Cc1cnn(C2CN(Cc3noc(C)n3)C2)c1` stands 40.3%; under `COc1ccc(OCC(=O)NS(=O)(=O)c2cc(F)ccc2F)cc1`, -19.5%; under `Cc1ccc(CNCC2CCc3nnc(C(C)C)n3C2)s1` (stereo unspecified), -4.43%.
With `O=C(N1CCCC1)N1CCc2ncnc(C3CCOC3)c2CC1` (stereo unspecified), the cytotoxicity at 10 µM was determined as 3.45%.
On to `CS(=O)(=O)NCc1ncn2c1CN(C(=O)CC1CCCC1)CCC2`, for which the cytotoxicity at 10 µM was found to be 4.79%.
Consider `O=C1NCC2(CCCN(C(=O)c3c[nH]nc3C3CCCCC3)C2)O1` (stereo unspecified), for which the cytotoxicity at 10 µM was determined as 8.72%.
With `CN(Cc1ccc2nsnc2c1)CC1(O)CCNC1` (stereo unspecified), the cytotoxicity at 10 µM is -11.7%.
For `CCN(Cc1cccc(C(=O)Nc2c(C)cnn2C)c1)[C@H]1COC[C@@H]1O`, the cytotoxicity at 10 µM is -1.58%.
The same measure for `CN1CC(C(=O)N2CCN(c3cccc(Cl)c3)C(=O)C2)NC1=O` (stereo unspecified): -3.94%; for `CC(C)N1CCC(N2CCCC(C(=O)NCC3(C)COC3)C2)CC1` (stereo unspecified): -5.62%.
For the compound `Cc1ccccc1C(C(=O)N(C)CCc1cnn(C)c1)N(C)C` (stereo unspecified), the cytotoxicity at 10 µM is -3.57%.
Under `COCCC1CCCCN1Cc1nc(C2CC2)no1` (stereo unspecified) stands 8.53%; under `CC(C)[C@H]1CN(S(C)(=O)=O)C[C@@H]1NC(=O)c1ccnc(N)c1`, 8%; under `Cc1ccc(CN2CC3(CCN(C(=O)C4CC4)CC3)CC2C(=O)O)o1` (stereo unspecified), 1.52%.
In the case of `CCOc1ccc(OCc2nccc(-c3cc(C(=O)O)ccn3)n2)cc1`, the cytotoxicity at 10 µM is -11.8%.
For the compound `Cc1cccc2ncn(C(C)Cn3cccn3)c(=O)c12` (stereo unspecified), the cytotoxicity at 10 µM is -4.4%.
As for `O=C(c1cccnc1O)N1CCOC(Cc2cccc(C(F)(F)F)c2)C1` (stereo unspecified), the cytotoxicity at 10 µM is 2.26%.
Take `CC(C)c1cc(=O)[nH]c(-c2ccccc2CN2CCCC2C)n1` (stereo unspecified): the cytotoxicity at 10 µM came to 10.4%.
Consider `O[C@@H]1CN(CC2=Cc3cc(Cl)ccc3OC2)CC[C@H]1N1CCCCCC1`, for which the cytotoxicity at 10 µM was 1.9%.
The same measure for `Cc1cc(C(=O)N2CCc3[nH]cnc3C2C(=O)O)c(-c2ccccc2)o1` (stereo unspecified): -1.33%; for `COc1cc2c(cc1-c1nc3c(cnn3C(C)C(C)C)[nH]1)OCO2` (stereo unspecified): 8.61%.
As to `CCC(Oc1ccc(N(C)S(C)(=O)=O)cc1)C(=O)NC` (stereo unspecified), the cytotoxicity at 10 µM amounted to 0.0646%.
Under `O=C(Cc1ccc(F)cc1)NCCNc1cc(N2CCCC2)ncn1` stands -8.37%; under `C[C@@H]1CN(CC(C)(C)N2CCCCC2)C[C@@]1(O)C1CC1`, -0.519%.
Under `COc1ccc(C(C(=O)O)N2CCCN(C3CCCC3)CC2)cc1OC` (stereo unspecified) stands 7.44%.
Regarding `CCC(C)NC(=O)CCc1ccc(OCC(F)(F)F)c(OC)c1` (stereo unspecified), the cytotoxicity at 10 µM is -3.27%.
`OCCn1nccc1C1CCN(CCOc2cccc(F)c2)CC1`: the cytotoxicity at 10 µM is -10.8%.
On to `CCc1cnc(CN(C(C)=O)C2CCN(CCN3CCCCC3)C2)o1` (stereo unspecified), for which the cytotoxicity at 10 µM is -3.63%.
As to `CCOc1ncccc1NC(=O)N1CCC(CN2CCOCC2)CC1`, the cytotoxicity at 10 µM was -13.6%.
For `CCS(=O)(=O)c1ccccc1N1CCC(N)CC1`, the cytotoxicity at 10 µM was 3.03%.
Under `CN(Cc1noc(C2CC2)n1)C1CCN(CC(=O)N2CCOCC2)C1` (stereo unspecified) stands -5.25%; under `CCc1nc(C2CCCN2CCCS(N)(=O)=O)no1` (stereo unspecified), -6.66%; under `Cc1nc(CCNC(=O)NC(C)Cn2cccn2)cs1` (stereo unspecified), -1.85%.
With `O=C1CC(N(C(=O)c2ccc(Cl)c(Cl)c2)C2CC2)C(=O)N1` (stereo unspecified), the cytotoxicity at 10 µM was 0.0791%.
On to `CC(NC(=O)NCCn1ccnc1)c1ccc2c(c1)OCCO2` (stereo unspecified), for which the cytotoxicity at 10 µM is -9.44%.
As for `O=C(CCc1cscn1)N1CCCC(n2cncn2)C1` (stereo unspecified), the cytotoxicity at 10 µM was -3.81%.
Under `Cc1ccc(CNC(=O)CN2CCCC(Cn3cncn3)C2)cc1` (stereo unspecified) stands -11.5%; under `CC(C)C(=O)N(C)CC(=O)Nc1ccc(Br)cn1`, -6.22%; under `c1cnn(CC2CCCCN2Cc2nc(-c3ccoc3)no2)c1` (stereo unspecified), -5.22%.
Turning to `Cc1nc(C(=O)N2CCCC2c2noc(C3CC3)n2)c[nH]1` (stereo unspecified), the cytotoxicity at 10 µM is -7.06%.
`Cc1cc(NC(=O)CCN2CCCC2Cn2cccn2)no1` (stereo unspecified): the cytotoxicity at 10 µM is -5.09%.
The same measure for `CC(NC(=O)Cn1cc(-c2ccccc2)cn1)C1CC1` (stereo unspecified): 1.36%.
Take `CN(c1cccnn1)C1CCN(C(=O)c2ccc3c(c2)COC3)CC1`: the cytotoxicity at 10 µM is -12%.
Under `Cc1noc(CN2CCOC(CN(C)C)C2)n1` (stereo unspecified) stands -6.61%; under `CC(C)(C)c1n[nH]c(C2CN(C(=O)CCC3CC3)CCO2)n1` (stereo unspecified), -12.7%; under `O=C(CCCOCc1ccccc1)N1CCCC1c1ccccn1` (stereo unspecified), -14.4%.
Turning to `COCCOc1ccc(NC(=O)N(C)Cc2ccsc2)cn1`, the cytotoxicity at 10 µM was -2.81%.
The same measure for `CN(c1ccc(F)c(F)c1)S(=O)(=O)c1cc(C(=O)O)cs1`: -4.89%; for `COc1ccc(C(C)NC(=O)Cn2ccc(=O)n(C)c2=O)cc1OC` (stereo unspecified): -9.09%.
The same measure for `O=C(O)c1csc(S(=O)(=O)Nc2cccc(OC(F)F)c2)c1`: -2.63%; for `Cc1cc(C[C@@H]2COC[C@H]2NCc2ccc(Br)s2)on1`: 3.6%; for `CC(C)c1nn(C)cc1CNC1CCOc2ccccc21` (stereo unspecified): 0.923%.
Under `Cc1ccc(CN2CCC3(CC2)C(=O)N(C)c2ccccc23)s1` stands -5.68%; under `O=C(NCCc1ccncc1)[C@@H]1CC[C@@H]2[C@@H](CCN2Cc2ccco2)O1`, 1.15%; under `CCOC1COC2(CCN(Cc3cccc(F)c3)CC2)C1` (stereo unspecified), 5.47%.
In the case of `CC(C)COC1CC2(CCN(Cc3nccn3C)CC2)C1`, the cytotoxicity at 10 µM is -158%.
Regarding `Cc1ncccc1NC(=O)[C@H]1C[C@@H]2CCN(Cc3nccs3)C[C@@H]2O1`, the cytotoxicity at 10 µM came to 0.976%.
The same measure for `c1coc(CN2CCOC3(COCCN(Cc4ccncc4)C3)C2)c1` (stereo unspecified): 4.03%; for `CS(=O)(=O)N1C[C@H]2CC[C@@H](C1)N(C/C=C/c1ccc(F)cc1)C2`: -15.5%; for `CCn1[nH]c(C)c2c(C(F)(F)F)cc(=O)nc1-2`: -1.26%.

The values above are taken from ChEMBL document CHEMBL4513216, “Probing the Open Global Health Chemical Diversity Library for Multistage-Active Starting Points for Next-Generation Antimalarials” (ACS Infect Dis, 2020).
